Data taken from ChEMBL document CHEMBL4387752, “Identification of substituted benzothiazole sulfones as potent and selective inhibitors of endothelial lipase” (Bioorg Med Chem Lett, 2019).
pIC50: −log10 of the molar value.

Columns and labels:
Endothelial lipase [1] = target: T1, Endothelial lipase (Homo sapiens, UniProt Q9Y5X9); test: Inhibition of human endothelial lipase derived from human HT1080 cell conditioned media using PED-A1 as substrate incubated for 20 mins and measured every 20 secs for 10 mins by FRET assay
T1 sequence (Q9Y5X9 whole entry): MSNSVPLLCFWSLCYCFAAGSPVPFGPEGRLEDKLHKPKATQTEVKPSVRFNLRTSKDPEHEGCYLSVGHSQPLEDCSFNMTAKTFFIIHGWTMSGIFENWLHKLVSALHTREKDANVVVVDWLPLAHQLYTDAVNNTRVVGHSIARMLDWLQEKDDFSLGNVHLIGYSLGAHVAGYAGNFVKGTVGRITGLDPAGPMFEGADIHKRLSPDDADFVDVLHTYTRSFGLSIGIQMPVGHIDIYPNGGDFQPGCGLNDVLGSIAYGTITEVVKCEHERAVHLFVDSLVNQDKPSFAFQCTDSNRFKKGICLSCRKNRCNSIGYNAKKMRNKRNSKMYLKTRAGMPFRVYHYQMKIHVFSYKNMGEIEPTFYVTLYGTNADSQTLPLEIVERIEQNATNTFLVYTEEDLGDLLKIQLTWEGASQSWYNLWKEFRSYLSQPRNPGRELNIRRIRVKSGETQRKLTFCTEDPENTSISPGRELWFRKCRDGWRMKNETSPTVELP
Outline: (§1)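 IC50s were calculated from mean inhibition values of duplicate determinations.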

[2] = target: T2, Hepatic triacylglycerol lipase (Homo sapiens, UniProt P11150); test: Inhibition of human hepatic lipase expressed in African green monkey COS7 cells using PED-A1 as substrate incubated for 20 mins and measured every 20 secs for 10 mins by FRET assay; assay type: cell-based; outline: as §1
T2 sequence (P11150 whole entry): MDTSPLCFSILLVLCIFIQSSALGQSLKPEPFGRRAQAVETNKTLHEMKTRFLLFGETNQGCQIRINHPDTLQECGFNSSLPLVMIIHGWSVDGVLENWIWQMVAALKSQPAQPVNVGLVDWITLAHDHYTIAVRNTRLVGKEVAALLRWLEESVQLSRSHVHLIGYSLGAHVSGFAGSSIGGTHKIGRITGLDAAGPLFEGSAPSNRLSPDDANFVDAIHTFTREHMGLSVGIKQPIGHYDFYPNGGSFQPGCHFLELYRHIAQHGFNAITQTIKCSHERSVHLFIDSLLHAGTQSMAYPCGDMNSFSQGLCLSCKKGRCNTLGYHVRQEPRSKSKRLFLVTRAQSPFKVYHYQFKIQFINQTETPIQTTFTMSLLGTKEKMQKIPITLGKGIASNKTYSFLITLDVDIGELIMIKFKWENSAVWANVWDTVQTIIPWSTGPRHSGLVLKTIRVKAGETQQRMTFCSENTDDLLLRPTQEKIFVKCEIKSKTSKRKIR

Endothelial lipase [3] = target: T3, Endothelial lipase (Mus musculus, UniProt Q9WVG5); test: Inhibition of mouse endothelial lipase expressed in HEK293F cells using D31-POPC-HDL as substrate incubated for 2 hrs in presence of mouse plasma by LC/MS analysis
T3 sequence (Q9WVG5 whole entry): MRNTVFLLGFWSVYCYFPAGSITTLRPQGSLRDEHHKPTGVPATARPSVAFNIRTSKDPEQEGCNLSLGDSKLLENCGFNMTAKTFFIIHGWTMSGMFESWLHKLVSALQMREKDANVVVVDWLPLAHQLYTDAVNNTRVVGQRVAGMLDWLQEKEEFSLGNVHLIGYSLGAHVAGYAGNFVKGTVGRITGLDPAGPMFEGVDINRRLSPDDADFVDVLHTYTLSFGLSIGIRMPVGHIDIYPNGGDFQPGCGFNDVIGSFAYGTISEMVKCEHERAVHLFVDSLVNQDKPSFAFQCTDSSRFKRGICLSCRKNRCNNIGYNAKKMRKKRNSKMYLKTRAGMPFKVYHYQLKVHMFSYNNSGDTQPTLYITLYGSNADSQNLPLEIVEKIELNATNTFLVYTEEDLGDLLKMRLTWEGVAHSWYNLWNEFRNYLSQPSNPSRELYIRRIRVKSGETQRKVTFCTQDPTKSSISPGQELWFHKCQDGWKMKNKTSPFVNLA
Outline: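 IC50 values were derived from the means of duplicate inhibition measurements.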

[4] = Cmax in Balb/c mouse at 10 mg/kg, po; assay type: ADME, organism-based; design: dose 10 mg/kg, route oral; settings: in vivo
Outline: (§2)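 Oral PK in fasted male balb/c mice. Dosing vehicle was ethanol/PEG 400/water (10:60:30).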

[5] = Plasma concentration in Balb/c mouse at 10 mg/kg, po measured after 7 hrs; assay type: ADME, organism-based; outline: as §2
[6] = Total AUC in Balb/c mouse at 10 mg/kg, po measured after 24 hrs; assay type: ADME, organism-based; design: dose 10 mg/kg, time AUCmax, route oral; settings: in vivo; outline: as §2
[7] = Metabolic stability in Balb/c mouse liver microsomes assessed as parent compound remaining at 0.5 uM measured after 10 mins; assay type: ADME, Microsome; settings: read-out: Stability
Outline: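 Test compound at 0.5 μM was incubated for 10 min with mouse liver microsomes. The read-out is the percentage of parent remaining.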

[8] = Permeability of compound at pH 5.5 by PAMPA; assay type: ADME; settings: read-out: permeability
Outline: (§3)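 Permeability was measured by parallel artificial membrane permeability assay (PAMPA) at pH 5.5 and pH 7.4. Values are reported in nm/s.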

[9] = Permeability of compound at pH 7.4 by PAMPA; assay type: ADME; settings: read-out: permeability; outline: as §3

Structure (SMILES) | pIC50 (Endothelial lipase [1]) | pIC50 [2] | pIC50 (Endothelial lipase [3]) | Cmax [4] [nM] | concentration at 7 h [5] [nM] | AUC at 24 h [6] [µM·h] | remaining at 10 min, 0.5 µM [7] [%] | Papp [8] [×10⁻⁶ cm/s] | Papp [9] [×10⁻⁶ cm/s]
CS(=O)(=O)C(C(=O)NCCCS(N)(=O)=O)c1nc2ccc(-c3ccccc3)cc2s1 (stereo not drawn) | 5.11 | 7.28 |  |  |  |  |  |  | 
CS(=O)(=O)C(C(=O)NCCNS(N)(=O)=O)c1nc2ccc(-c3ccccc3)cc2s1 (stereo not drawn) | 6.35 | 7.09 |  |  |  |  |  |  | 
CS(=O)(=O)C(C(=O)NCCS(N)(=O)=O)c1nc2ccc(-c3ccc(F)nc3)cc2s1 (stereo not drawn) | 8.30 | 5.36 | 6.70 | 30 | 1 | 0.05 | 96 | 1.7 | 7.8
